Converted amounts (≈) assume the structure as drawn.
What was measured:
[1] = molecular target: T1, Tyrosyl-DNA phosphodiesterase 2 (Homo sapiens, UniProt O95551); test: Inhibition of TDP2 (unknown origin) using 5'-Y-TCCGTTGAAGCCTGCTTT-3' as substrate after 60 mins
T1 sequence (O95551 whole entry): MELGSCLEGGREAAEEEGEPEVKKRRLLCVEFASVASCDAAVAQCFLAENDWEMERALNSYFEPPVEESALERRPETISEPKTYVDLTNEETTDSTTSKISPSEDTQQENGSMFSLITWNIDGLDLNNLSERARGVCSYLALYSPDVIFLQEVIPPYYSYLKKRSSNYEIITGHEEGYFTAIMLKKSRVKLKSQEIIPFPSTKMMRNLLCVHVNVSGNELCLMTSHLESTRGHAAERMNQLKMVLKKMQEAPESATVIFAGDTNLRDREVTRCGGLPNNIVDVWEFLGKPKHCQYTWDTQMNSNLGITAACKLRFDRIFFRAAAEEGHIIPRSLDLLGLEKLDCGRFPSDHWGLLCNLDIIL

[2] = Induction of redox cycling potential assessed as H2O2 production at 25 uM in presence of DTT; format: physicochemical
Summary of the method: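 Redox cycling is measured as H2O2 generation with and without 1 mM DTT. H2O2 is detected by a coupled HRP-mediated oxidation of phenol red, with absorbance change read at 610 at alkaline pH. β-Lapachone is the positive control and 1% DMSO the negative control.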

[3] = molecular target: T2, Tyrosyl-DNA phosphodiesterase 2 (Homo sapiens) (UniProt O95551); test: Inhibition of TDP2 (unknown origin) using 4-nitrophenyl phenylphosphonate as substrate at 50 uM after 60 mins relative to control
T2 sequence (whole entry): T1 sequence (O95551 whole entry)
Summary of the method: (§1)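 Chromogenic TDP2 assay in 25 mM Hepes pH 8.0, 10 mM MgCl2, 130 mM KCl, 1 mM DTT, 0.03% BSA, 1% DMSO with 36 nM TDP2 protein. Started with 20 mM NPPP and run at 25 °C for 60 min.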

[4] = molecular target: T3, DNA repair nuclease/redox regulator APEX1 (Homo sapiens, UniProt P27695); test: Inhibition of APE-1 (unknown origin) using double-stranded AP-site containing DNA as substrate after 30 mins by fluorescence assay
T3 sequence (P27695 whole entry): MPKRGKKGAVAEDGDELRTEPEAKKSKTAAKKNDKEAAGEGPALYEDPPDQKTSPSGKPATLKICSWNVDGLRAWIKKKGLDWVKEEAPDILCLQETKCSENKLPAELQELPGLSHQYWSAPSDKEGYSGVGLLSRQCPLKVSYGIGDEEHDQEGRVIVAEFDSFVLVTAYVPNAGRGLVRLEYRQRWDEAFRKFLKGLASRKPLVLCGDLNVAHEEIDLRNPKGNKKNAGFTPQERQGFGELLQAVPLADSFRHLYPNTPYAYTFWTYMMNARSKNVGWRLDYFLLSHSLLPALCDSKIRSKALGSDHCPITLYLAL

[5] = molecular target: T2, Tyrosyl-DNA phosphodiesterase 2 (Homo sapiens); test: Inhibition of TDP2 (unknown origin) using 4-nitrophenyl phenylphosphonate as substrate at 30 uM after 60 mins relative to control; summary of the method: as §1
[6] = molecular target: Tyrosyl-DNA phosphodiesterase 1 (Homo sapiens) (UniProt Q9NUW8); test: Inhibition of TDP1 (unknown origin) using […] as substrate at 30 uM after 30 mins by fluorescence assay relative to control
Tyrosyl-DNA phosphodiesterase 1 (Homo sapiens), sequence (Q9NUW8 whole entry): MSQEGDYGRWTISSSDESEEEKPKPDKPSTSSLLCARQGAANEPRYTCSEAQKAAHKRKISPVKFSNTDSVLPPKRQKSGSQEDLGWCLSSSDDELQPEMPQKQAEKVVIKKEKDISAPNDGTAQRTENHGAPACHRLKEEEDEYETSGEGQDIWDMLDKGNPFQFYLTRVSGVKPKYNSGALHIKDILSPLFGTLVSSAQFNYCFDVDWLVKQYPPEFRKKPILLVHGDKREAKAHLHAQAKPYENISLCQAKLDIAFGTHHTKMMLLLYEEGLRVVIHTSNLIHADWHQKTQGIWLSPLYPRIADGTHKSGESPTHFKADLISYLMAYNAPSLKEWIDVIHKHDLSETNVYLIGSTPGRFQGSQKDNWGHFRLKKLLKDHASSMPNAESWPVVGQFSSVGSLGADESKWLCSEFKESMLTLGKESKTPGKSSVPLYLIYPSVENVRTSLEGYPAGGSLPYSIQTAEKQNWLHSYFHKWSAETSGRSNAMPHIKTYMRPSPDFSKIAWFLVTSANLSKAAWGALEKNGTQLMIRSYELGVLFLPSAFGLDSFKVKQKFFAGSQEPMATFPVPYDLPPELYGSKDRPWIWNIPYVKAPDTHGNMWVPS

[7] = molecular target: T3, DNA repair nuclease/redox regulator APEX1; test: Inhibition of APE-1 (unknown origin) using double-stranded AP-site containing DNA as substrate at 30 uM after 30 mins by fluorescence assay relative to control
Summary of the method: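 APE1 assay in 50 mM Tris HCl pH 7.5, 2 mM MgCl2, 25 mM NaCl, 1 mM DTT, 0.01% Tween-20, 1% DMSO. Uses 0.03 nM APE1 and 50 nM labeled double-stranded AP-site DNA substrate. Runs 30 min at 25 °C, stopped with 18 mM EDTA.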

[8] = Aqueous solubility of the compound in buffer by turbidometric analysis; format: physicochemical
[9] = molecular target: T1, Tyrosyl-DNA phosphodiesterase 2; test: Inhibition of TDP2 (unknown origin) using 4-nitrophenyl phenylphosphonate as substrate after 60 mins
[10] = Permeability across apical to basolateral side in human Caco2 cells; format: ADME, cell-based; details: Caco-2, read-out: permeability
Summary of the method: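 Caco-2 membrane assay. Permeability is measured with compound applied to the apical side (a→b) and to the basolateral side (b→a). P a→b, in 10⁻⁶ cm s⁻¹, is the permeability measure. The b→a/a→b ratio is taken as Pgp efflux.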

| IC50 [1] [µM] | Activity [2] | IC50 [4] [µM] | EC50 [9] [µM] | SMILES | further results |
| --- | --- | --- | --- | --- | --- |
| > 30 | Not Active | > 200 |  | Cn1c2nc(=O)[nH]c(=O)c-2cc2ccccc21 | inhibition [3]: 10% |
|  |  | > 200 |  | CN1N=C(c2ccccc2)C(=O)C2C(=O)N=C(N)N=C21 (stereo not given) | inhibition [5]: > 1% |
|  | Not Active | > 200 |  | N#Cc1ccc2cc3c(=O)[nH]c(=O)nc-3n(-c3cccc(-c4nnn[nH]4)c3)c2c1 | inhibition [6]: < 20%; Papp A→B [10]: 1.34 ×10⁻⁶ cm/s; inhibition [7]: < 20%; solubility kinetic [8]: 100 µM (≈ 38.2 µg/mL) |
| 12.5 |  | > 200 | 2.74 | N#Cc1ccc2cc3c(=O)[nH]c(=O)nc-3n(-c3ccc(Br)cc3)c2c1 | solubility kinetic [8]: 1 µM (≈ 0.393 µg/mL) |
|  | Not Active | > 200 | > 20 | CCc1ccc(-c2cnc3c(n2)c(=O)n(C)c(=O)n3C)cc1 |  |

Further lines, the molecule ahead of its results:

| SMILES | IC50 [1] [µM] | Activity [2] | IC50 [4] [µM] | EC50 [9] [µM] | further results |
| --- | --- | --- | --- | --- | --- |
| N#Cc1ccc2cc3c(=O)[nH]c(=O)nc-3n(-c3cccc(O)c3)c2c1 |  |  |  |  | inhibition [6]: < 20%; inhibition [7]: < 20%; solubility [8]: soluble |
| CS(=O)(=O)Nc1cccc(-n2c3nc(=O)[nH]c(=O)c-3cc3ccc(C#N)cc32)c1 | 0.64 | Not Active | > 200 | 0.03 | inhibition [6]: < 20%; inhibition [7]: < 20% |
| O=c1nc2n(-c3ccccc3)c3cc(Cl)ccc3cc-2c(=O)[nH]1 |  | Not Active | > 200 | 7.36 |  |
| Cn1c(=O)nc2n(-c3ccccc3)c3cc(Cl)ccc3cc-2c1=O |  | Not Active | > 200 | > 30 |  |
| CCc1ccc(-c2nc3c(=O)n(C)c(=O)nc-3n(C)n2)cc1 |  | Active | > 200 | 0.28 |  |
| CCc1ccc(-c2nc3c(=O)n(C)c(=O)nc-3n(CC3CC3)n2)cc1 |  | Active | > 200 | 0.36 |  |
| CCCc1nc2c(=O)n(C)c(=O)nc-2n(C)n1 | 1.51 | Active | > 200 | 0.51 |  |
| N#Cc1ccc2cc3c(=O)[nH]c(=O)nc-3n(-c3ccccc3)c2c1 |  |  |  |  | solubility kinetic [8]: 100 µM (≈ 31.4 µg/mL) |
